For experiment [1], the target named is T1, Glutathione S-transferase A1 (Homo sapiens, UniProt P08263).
T1 sequence (P08263 whole entry): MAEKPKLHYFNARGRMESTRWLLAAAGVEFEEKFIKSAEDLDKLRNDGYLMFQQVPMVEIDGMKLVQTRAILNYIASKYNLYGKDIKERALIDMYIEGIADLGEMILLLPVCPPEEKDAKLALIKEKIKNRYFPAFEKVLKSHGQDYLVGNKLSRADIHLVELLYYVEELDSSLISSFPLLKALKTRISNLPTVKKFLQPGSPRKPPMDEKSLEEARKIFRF
The experiment is described as follows: Inhibitory activity was measured on recombinant human Glutathione-S-transferase A1 enzyme. A digest of the protocol: (§1)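 Enzyme inhibition was measured in the reaction of recombinant human GST isozymes (four isozymes tested) with glutathione and 1-chloro-2,4-dinitrobenzene (CDNB) as the electrophilic substrate. Ki values were determined by a previously published method. The error in each measurement is stated as ±30%.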

The target in experiment [2] is T2, Glutathione S-transferase Mu 1 (Homo sapiens, UniProt P09488).
T2 sequence (P09488 whole entry): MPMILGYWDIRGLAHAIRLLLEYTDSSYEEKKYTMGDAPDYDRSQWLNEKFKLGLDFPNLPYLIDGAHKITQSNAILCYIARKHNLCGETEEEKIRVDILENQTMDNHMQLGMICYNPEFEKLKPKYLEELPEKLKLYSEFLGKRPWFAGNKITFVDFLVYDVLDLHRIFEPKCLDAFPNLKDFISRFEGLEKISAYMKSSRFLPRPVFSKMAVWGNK
The experiment is described as follows: Inhibitory activity was measured on recombinant human Glutathione S-transferase Mu 1. A digest of the protocol:
as §1

The target in experiment [3] is T3, Glutathione S-transferase Mu 2 (Homo sapiens, UniProt P28161).
T3 sequence (P28161 whole entry): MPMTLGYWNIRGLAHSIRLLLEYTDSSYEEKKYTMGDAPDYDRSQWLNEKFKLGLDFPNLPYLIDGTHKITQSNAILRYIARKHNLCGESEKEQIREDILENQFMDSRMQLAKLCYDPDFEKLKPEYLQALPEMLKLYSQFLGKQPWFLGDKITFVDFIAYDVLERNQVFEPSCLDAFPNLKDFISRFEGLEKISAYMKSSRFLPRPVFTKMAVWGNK
As to the kind of experiment: Inhibitory activity was measured on recombinant human Glutathione S-transferase Mu 2. The gist of the method:
as §1

The target of experiment [4] is Glutathione S-transferase P (Homo sapiens, UniProt P09211). The experiment is described as follows: Inhibitory activity was measured on recombinant human Glutathione S-transferase P. The gist of the method:
as §1

Experiment [5] has as its target T2, Glutathione S-transferase Mu 1. The experiment is described as follows: Inhibitory activity was measured on recombinant human Glutathione-S-transferase M1a enzyme. A digest of the protocol:
as §1

Numbered stars: 1 amine (or outer) side, 2 acyl side, 3 side chain; on linkers, the order of the positions; unused ones are H or OH. Square brackets hold non-standard residues; d marks the D form. Peptide text beside a SMILES is read from it. * marks the point of attachment. γGlu = O=C(O)[CH](CCC(=O)[*:2])N[*:1]; Phg = N[CH](C(=O)O)c1ccccc1; Bn = c1ccc(C*)cc1

Broadly, the Ki is the dissociation constant of the complex between target and ligand, obtained from inhibition or displacement.

Glutathione S-transferase P, sequence (P09211 whole entry): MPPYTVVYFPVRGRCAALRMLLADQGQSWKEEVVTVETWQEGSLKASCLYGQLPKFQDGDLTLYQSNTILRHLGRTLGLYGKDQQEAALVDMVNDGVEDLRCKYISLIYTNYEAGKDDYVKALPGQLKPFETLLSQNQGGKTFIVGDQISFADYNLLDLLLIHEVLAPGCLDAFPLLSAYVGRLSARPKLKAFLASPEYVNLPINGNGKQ

Consider `NC(CCC(=O)NC(CSCc1ccccc1)C(=O)NCCC(=O)O)C(=O)O` (configuration not stated), for which the Ki in experiment [1] worked out at 360 µM; in experiment [2], 22 µM; in experiment [3], 26 µM; in experiment [4], 710 µM.

As for `CCCCCCSCC(NC(=O)CCC(N)C(=O)O)C(=O)NCC(=O)O` (configuration not stated), the values for the Ki in experiment [1], in experiment [2] and in experiment [3] were 0.84 µM, 2 µM and 36 µM, respectively.

On to `CCCCCCSCC(NC(=O)CCC(N)C(=O)O)C(=O)NC(C(=O)O)c1ccccc1` (configuration not stated), for which the inhibitory constant (Ki) in experiment [1] turned out to be 5.8 µM; in experiment [2], 41 µM; in experiment [3], 97 µM; in experiment [4], 0.85 µM.

Regarding `NC(CCC(=O)NC(CSCc1ccc(Cl)cc1)C(=O)NC(C(=O)O)c1ccccc1)C(=O)O` (configuration not stated), the Ki in experiment [1] came to 14.7 µM; in experiment [5], 15.1 µM; in experiment [3] it was 48.3 µM; in experiment [4], 0.12 µM.

Regarding `NC(CCC(=O)NC(CSCc1ccccc1)C(=O)NC(C(=O)O)c1ccccc1)C(=O)O` (configuration not stated) (γGlu-Cys(Bn)-[Phg]-OH; configuration not given here), the inhibition constant Ki worked out at 24.3 µM in experiment [1], 57.8 µM in experiment [2], 184 µM in experiment [3] and 0.42 µM in experiment [4].

`Cc1ccc(CSCC(NC(=O)CCC(N)C(=O)O)C(=O)NCCC(=O)O)cc1` (configuration not stated): the Ki was determined as 43 µM in experiment [1], 2.1 µM in experiment [2], 20 µM in experiment [3] and 40 µM in experiment [4].

For `CCCCCCSCC(NC(=O)CCC(N)C(=O)O)C(=O)NCCC(=O)O` (configuration not stated), the Ki in experiment [1] came to 43 µM; in experiment [2] it was 11 µM; in experiment [3], 42 µM; in experiment [4], 550 µM.

The values above are taken from ChEMBL document CHEMBL1127736, “Isozyme-specific glutathione-S-transferase inhibitors: design and synthesis” (J Med Chem, 1994).
